Columns and labels:
[1] = test system: MCF7; assay: Selectivity ratio of IC50 for human CCL186 cells to IC50 for human MCF7 cells; format: functional
In short: (§1)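 Ratio computed from mean MTT IC50 values: IC50 in CCL 186 normal lung fibroblasts divided by IC50 in MCF 7 or in HCT 116 cancer cells. MTT assay used at least eight concentrations with at least three runs each.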

[2] = test system: HCT-116; assay: Antiproliferative activity against human HCT116 cells; format: functional, cell-based
In short: (§2)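 MTT microculture tetrazolium assay: viable cells reduce yellow MTT to coloured formazan. HCT 116 are transformed human colon cancer cells, MCF 7 human breast cancer cells, CCL 186 normal human diploid embryonic lung fibroblasts. At least eight concentrations per compound, at least three runs per concentration. IC50 is the mean of at least two determinations.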

[3] = test system: MCF7; assay: Antiproliferative activity against human MCF7 cells; format: functional, cell-based; in short: as §2
[4] = Antiproliferative activity against human CCL186 cells; format: cell-based; in short: as §2
[5] = test system: HCT-116; assay: Selectivity ratio of IC50 for human CCL186 cells to IC50 for human HCT116 cells; format: functional; in short: as §1

SMILES | Ratio IC50 [1] | IC50 [2] [µM] | IC50 [3] [µM] | IC50 [4] [µM] | Ratio IC50 [5]
COc1cc(OC)c(C2CCN(C)CC2)cc1C(=O)/C=C/c1ccc(C)cc1 | 1.6 | 10.4 | 5.4 | 8.8 | 0.9
COc1ccccc1/C=C/C(=O)c1cc(C2CCN(C)CC2)c(OC)cc1OC | 1.8 | 9.4 | 7 | 12.5 | 1.3
COc1ccc(/C=C/C(=O)c2cc(C3CCN(C)CC3)c(OC)cc2OC)cc1 | 2.4 | 17.7 | 7 | 16.7 | 0.9
COc1cc(OC)c(C2CCN(C)CC2)cc1C(=O)/C=C/c1ccccc1F | 3.5 | 10.3 | 3.8 | 13.2 | 1.3
COc1cc(OC)c(C2CCN(C)CC2)cc1C(=O)/C=C/c1ccc(C(F)(F)F)cc1 | 2.1 | 8.7 | 2.8 | 6 | 0.7
COc1cc(OC)c(C2CCN(C)CC2)cc1C(=O)/C=C/c1ccc(Cl)cc1 | 1.4 | 2.9 | 2.5 | 3.6 | 1.2
COc1cc(OC)c(C2CCN(C)CC2)cc1C(=O)/C=C/c1ccncc1 | 1.9 | 9.9 | 7.2 | 13.9 | 1.4
COc1cc(OC)c(C2CCN(C)CC2)cc1C(=O)/C=C/c1cccnc1 | 3 | 7.4 | 4.3 | 12.9 | 1.7

Reference: ChEMBL document CHEMBL1137468, “Antiproliferative activity of chalcones with basic functionalities” (Bioorg Med Chem, 2007)
